ChEMBL document CHEMBL3576868 (J Med Chem, 2015)
Substitutions are numbered along the chain they refer to. Active and inactive are the calls of the source. The rule behind the calls is not given here.

What was measured:
[1] = target: T1, Beta-N-acetyl-D-hexosaminidase-A/B (Homo sapiens, UniProt P07686+P06865); assay: Inhibition of human placental HexA using pNPGlcNAc substrate
T1 sequence (P07686 whole entry): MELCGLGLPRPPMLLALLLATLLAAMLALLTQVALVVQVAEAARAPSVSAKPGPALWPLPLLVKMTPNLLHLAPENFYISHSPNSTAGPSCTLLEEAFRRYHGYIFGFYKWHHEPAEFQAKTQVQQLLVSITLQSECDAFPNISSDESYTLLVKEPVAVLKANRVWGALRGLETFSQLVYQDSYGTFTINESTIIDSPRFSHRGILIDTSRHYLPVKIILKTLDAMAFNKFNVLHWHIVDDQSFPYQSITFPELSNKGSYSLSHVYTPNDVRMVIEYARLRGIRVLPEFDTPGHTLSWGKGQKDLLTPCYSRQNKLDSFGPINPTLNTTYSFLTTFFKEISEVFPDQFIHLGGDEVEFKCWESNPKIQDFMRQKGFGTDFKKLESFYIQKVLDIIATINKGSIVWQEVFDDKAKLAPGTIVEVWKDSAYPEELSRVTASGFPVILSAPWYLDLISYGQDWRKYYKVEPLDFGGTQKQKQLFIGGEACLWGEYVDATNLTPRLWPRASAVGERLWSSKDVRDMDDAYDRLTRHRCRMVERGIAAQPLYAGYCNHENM
T1 sequence (P06865 whole entry): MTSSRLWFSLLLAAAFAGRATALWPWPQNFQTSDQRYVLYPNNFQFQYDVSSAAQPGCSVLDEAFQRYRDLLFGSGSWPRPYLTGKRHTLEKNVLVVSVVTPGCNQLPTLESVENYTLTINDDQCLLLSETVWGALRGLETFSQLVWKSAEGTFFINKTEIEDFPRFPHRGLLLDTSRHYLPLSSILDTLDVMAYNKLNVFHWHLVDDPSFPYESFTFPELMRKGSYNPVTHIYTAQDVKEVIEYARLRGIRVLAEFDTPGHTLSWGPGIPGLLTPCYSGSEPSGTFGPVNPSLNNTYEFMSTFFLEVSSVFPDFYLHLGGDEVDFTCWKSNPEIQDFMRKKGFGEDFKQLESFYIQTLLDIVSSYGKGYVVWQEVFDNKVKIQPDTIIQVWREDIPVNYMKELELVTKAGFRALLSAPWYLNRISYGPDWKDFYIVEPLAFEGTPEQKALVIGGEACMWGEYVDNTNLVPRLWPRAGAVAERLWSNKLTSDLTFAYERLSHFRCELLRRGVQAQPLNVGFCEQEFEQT

[2] = test system: T2, Beta-hexosaminidase subunit alpha (Homo sapiens), P06865 [G269S]; assay: Chaperoning efficacy at HexA alpha G269S mutant in ATSD patient fibroblasts assessed as maximum increase in enzyme activity using MUGS substrate incubated for 1 to 2 hrs by spectrofluorometry relative to control
T2 sequence (whole entry): T1 sequence (P06865 whole entry) with G269S
Procedure, shortened: (§1)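 G269S-homozygous ATSD patient fibroblasts plated at 70−90% confluence and treated 5 days with serially diluted compound in DMEM/10% FBS, DMSO held at 1%. After PBS washes, cells were lysed in McIlvaine buffer pH 4.5 with 0.4% Triton X-100 and 0.025% HSA at 4 °C for 30 min. Lysate was incubated with MUGS (1.6 mM) at 37 °C for 1−2 h and stopped with 0.1 M MAP pH 10.5. Fluorescence read at Ex 365/Em 450 nm. Activity expressed relative to mock (1% DMSO) cells; triplicates.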

[3] = test system: T2, Beta-hexosaminidase subunit alpha (Homo sapiens), P06865 [G269S]; assay: Chaperoning efficacy at HexA alpha G269S mutant in ATSD patient fibroblasts assessed as drug level causing maximum increase in enzyme activity using MUGS substrate incubated for 1 to 2 hrs by spectrofluorometry relative to control; procedure, shortened: as §1
[4] = Toxicity against ATSD patient fibroblasts assessed as reduction in beta-galactosidase activity at >400 uM; type: cell-based; design: scale not given: the % may be the effect or the level left; details: human, fibroblast
[5] = Toxicity against ATSD patient fibroblasts assessed as reduction in beta-galactosidase activity at; type: cell-based; details: human, fibroblast
[6] = test system: T2, Beta-hexosaminidase subunit alpha (Homo sapiens), P06865 [G269S]; assay: Chaperoning efficacy at HexA alpha G269S mutant in ATSD patient fibroblasts assessed as maximum increase in enzyme activity using MUGS substrate incubated for 1 to 2 hrs by spectrofluorometry relative to pyrimethamine
[7] = target: T3, Dihydrofolate reductase (Homo sapiens) (UniProt P00374); assay: Inhibition of human DHFR
T3 sequence (whole entry): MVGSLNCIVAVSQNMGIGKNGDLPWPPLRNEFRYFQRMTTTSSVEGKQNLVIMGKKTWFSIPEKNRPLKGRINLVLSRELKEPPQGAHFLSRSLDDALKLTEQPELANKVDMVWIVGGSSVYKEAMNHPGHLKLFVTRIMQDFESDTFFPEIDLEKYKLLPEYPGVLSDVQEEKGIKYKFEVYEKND

[8] = target: Signal transducer and activator of transcription 3 (Homo sapiens) (UniProt P40763); assay: Inhibition of STAT3 phosphorylation at 100 uM
Chain of Signal transducer and activator of transcription 3 (Homo sapiens) (P40763 whole entry): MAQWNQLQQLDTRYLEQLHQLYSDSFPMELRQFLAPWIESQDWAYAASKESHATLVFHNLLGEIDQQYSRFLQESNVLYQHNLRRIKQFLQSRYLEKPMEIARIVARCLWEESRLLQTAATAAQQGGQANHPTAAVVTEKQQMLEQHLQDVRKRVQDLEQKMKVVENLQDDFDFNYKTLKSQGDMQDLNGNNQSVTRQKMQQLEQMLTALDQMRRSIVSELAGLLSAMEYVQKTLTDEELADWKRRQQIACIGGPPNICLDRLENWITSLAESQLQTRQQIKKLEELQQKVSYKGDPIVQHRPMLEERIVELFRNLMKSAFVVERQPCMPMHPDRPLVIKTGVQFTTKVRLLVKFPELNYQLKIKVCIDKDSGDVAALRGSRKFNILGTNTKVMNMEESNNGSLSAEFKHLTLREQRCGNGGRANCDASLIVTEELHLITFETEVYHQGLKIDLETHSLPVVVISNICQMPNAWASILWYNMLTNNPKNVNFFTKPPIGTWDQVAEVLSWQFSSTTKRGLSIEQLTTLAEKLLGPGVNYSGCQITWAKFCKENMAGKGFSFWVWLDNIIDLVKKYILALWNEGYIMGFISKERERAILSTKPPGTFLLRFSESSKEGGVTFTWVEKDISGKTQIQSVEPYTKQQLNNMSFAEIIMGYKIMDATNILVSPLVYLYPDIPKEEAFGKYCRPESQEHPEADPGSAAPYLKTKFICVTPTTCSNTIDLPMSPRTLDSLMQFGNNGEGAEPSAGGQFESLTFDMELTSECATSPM

[9] = Toxicity against ATSD patient fibroblasts assessed as reduction in beta-galactosidase activity at >200 uM; type: cell-based; details: human, fibroblast
[10] = target: Beta-hexosaminidase subunit alpha (Homo sapiens, UniProt P06865, G269S); assay: Inhibition of HexA alpha G269S mutant in ATSD patient fibroblasts using MUG substrate incubated for 1 to 2 hrs at pH 4.5 by spectrofluorometry

Row | Structure (SMILES) | IC50 [1] [µM] | fold change (FC) [2] | Activity [3] [µM] | Activity [4] | also measured
1 | Cc1nc(N)nc(N)c1-c1ccc(Cl)cc1 | > 560 | – | – | – | –
2 | CCc1nc(N)[nH]c(=O)c1-c1ccc(Cl)cc1 | > 2100 | – | – | – | –
3 | CCc1nc(N)nc(N)c1-c1ccc(OC)cc1 | 18 | 2 | 30 | > 60% | Activity [5]: Toxic
4 | CCc1nc(N)nc(N)c1-c1cccc(C)c1 | – | 2.9 | 100 | > 60% | Activity [6]: 30%
5 | NCc1nc(N)nc(N)c1-c1ccc(Cl)cc1 | 180 | – | – | – | –
6 | CCc1nc(N)nc(N)c1-c1ccccc1C | 43 | 2.3 | 100 | > 60% | Activity [6]: 30%
7 | CCc1nc(N)nc(N)c1-c1ccc(C)cc1 | 40 | 1.7 | 30 | > 60% | Activity [5]: Toxic
8 | CCc1ncncc1-c1ccc(C(F)(F)F)cc1 | > 940 | – | – | – | –
9 | CCc1nc(N)ncc1-c1ccc(Cl)cc1 | > 400 | – | – | – | –
10 | CC(C)c1nc(N)nc(N)c1-c1ccc(Cl)cc1 | > 410 | – | – | – | –
11 | CCc1nc(N)nc(N)c1-c1ccc(Cl)cc1 [PYRIMETHAMINE] | – | 2.1 | 30 | > 60% | inhibition [7]: Active; Activity [5]: Toxic; inhibition [8]: Active
12 | CCc1nc(N)nc(N)c1-c1cc(C)cc(C)c1 | – | 2.5 | 100 | > 60% | Activity [6]: 30%
13 | CCCCc1nc(N)nc(N)c1-c1ccc(Cl)cc1 | > 1400 | – | – | – | –
14 | CCCc1nc(N)nc(N)c1-c1ccc(Cl)cc1 | – | 1.5 | – | – | –
15 | CCc1nc(N)ncc1-c1ccc(C(F)(F)F)cc1 | > 400 | – | – | – | –
16 | CCc1nc(N)nc(N)c1-c1ccc(C(F)(F)F)cc1 | – | 2.2 | 30 | > 60% | Activity [5]: Toxic
17 | CCc1nc(N)nc(N)c1-c1ccccc1 | – | 2.7 | – | Non-toxic | Activity [6]: 30%; inhibition [7]: Active; Activity [9]: Toxic; IC50 [10]: 27 µM
